Experimental data as given in ChEMBL document CHEMBL1128219, “In vitro antimalarial activity of chalcones and their derivatives” (J Med Chem, 1995).

Key:
Plasmodium falciparum [1] = assay: In vitro antimalarial activity against chloroquine-sensitive Plasmodium falciparum D6 (CDC/Sierra Leone I); type: functional, organism-based
Outline: (§1)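 Compound DMSO solution diluted 400-fold in RPMI 1640 containing 25 mM Hepes, 32 mM NaHCO3 and 10% human plasma, then 2-fold serial dilutions over 11 concentrations. Parasites exposed 48 h at 37 °C under 5% O2/5% CO2/90% N2, then [3H]hypoxanthine added for a further 18 h. DNA harvested onto glass filters and counted by scintillation. IC50 from logistic dose-response fit.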

Plasmodium falciparum [2] = assay: In vitro antimalarial activity against chloroquine-resistant Plasmodium falciparum CDC/Indochina III W2; type: functional, organism-based; outline: as §1
[3] = Ratio of IC50 of W2 strain to D6 strain.; type: functional
Outline: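 Resistance index is IC50 against chloroquine-resistant P. falciparum W2 (CDC/Indochina III) divided by IC50 against chloroquine-sensitive D6 (CDC/Sierra Leone I). Compounds dissolved in DMSO, diluted 400-fold into RPMI 1640 with 25 mM Hepes, 32 mM NaHCO3 and 10% human plasma, then 2-fold serially over 11 concentrations. Parasites were exposed for 48 h at 37 °C (5% O2, 5% CO2, 90% N2), then given [3H]hypoxanthine for 18 h. IC50 came from logistic fits.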

Plasmodium falciparum [4] = assay: In vitro antimalarial activity against chloroquine-resistant Plasmodium falciparum CDC/Indochina III W2; Not active; type: functional, organism-based; outline: as §1
Plasmodium falciparum [5] = assay: In vitro antimalarial activity against chloroquine-sensitive Plasmodium falciparum CDC/Sierra Leone I D6; Not active; type: functional, organism-based; outline: as §1
[6] = Compound was evaluated for the pKa value in water at 20 degrees Centigrade; type: physicochemical
Plasmodium falciparum [7] = assay: In vitro antimalarial activity against chloroquine-sensitive Plasmodium falciparum D6 (CDC/Sierra Leone I); Not active; type: functional, organism-based; outline: as §1

SMILES | IC50 (Plasmodium falciparum [1]) | IC50 (Plasmodium falciparum [2]) | Resistance index [3] | IC50 (Plasmodium falciparum [4]) | IC50 (Plasmodium falciparum [5]) | pKa [6] | IC50 (Plasmodium falciparum [7])
COc1ccc(C(=O)/C=C/c2ccc(Cl)cc2Cl)c(OC)c1 | 770 nM | 900 nM | 1.2 |  |  |  | 
COc1ccc(C(=O)/C=C\c2ccc(Cl)cc2Cl)c(OC)c1OC | 430 nM | 360 nM | 0.8 |  |  |  | 
O=C(/C=C\c1ccnc2ccccc12)c1cc(Cl)ccc1Cl | 190 nM | 230 nM | 1.2 |  |  |  | 
O=C(/C=C/c1cc2ccccc2nc1Cl)c1ccc(F)cc1F | 980 nM | 1000 nM | 1 |  |  |  | 
COc1ccc(C(=O)/C=C/c2cc3ccccc3nc2Cl)c(OC)c1 | 1290 nM | 1000 nM | 0.8 |  |  |  | 
COc1ccc(/C=C/C(=O)c2ccc(Cl)cc2Cl)c(OC)c1 | 3400 nM | 3800 nM | 1.1 |  |  |  | 
COc1ccc(C(=O)/C=C/c2ccc(F)cc2F)c(OC)c1 | 1950 nM | 1900 nM | 1 |  |  |  | 
COc1ccc(C(=O)CCc2ccc(Cl)cc2Cl)c(OC)c1 | > 15000 nM | > 15000 nM |  | Not Active | Not Active |  | 
O=C(/C=C\c1ccnc2ccccc12)c1ccc(Cl)c(Cl)c1 | 1690 nM | 800 nM | 0.5 |  |  |  | 
COc1cccc(OC)c1C(=O)/C=C\c1ccc(Cl)cc1 | 1240 nM | 770 nM | 0.6 |  |  |  | 
c1ccc2cnccc2c1 [ISOQUINOLINE] |  |  |  |  |  | 5.4 | 
COc1ccc(OC)c(C(=O)/C=C/c2cccc(Cl)c2Cl)c1 | 1100 nM | 920 nM | 0.8 |  |  |  | 
COc1ccc(C(=O)/C=C/c2cccc(Cl)c2Cl)cc1OC | 1960 nM | 1140 nM | 0.6 |  |  |  | 
COc1ccc(C(=O)/C=C/c2ccc(C(F)(F)F)cc2)c(OC)c1 | 680 nM | 750 nM | 1.1 |  |  |  | 
COc1ccc(/C=C(\C)C(=O)c2ccc(Cl)cc2Cl)c(OC)c1 | > 14000 nM | > 14000 nM |  | Not Active |  |  | Not Active
COc1ccc(C(=O)CCc2ccc(F)c(F)c2)c(OC)c1 | > 16000 nM | > 16000 nM |  | Not Active |  |  | Not Active
COc1ccc(C(=O)/C=C/c2ccc(F)c(F)c2)c(OC)c1 | 2100 nM | 2090 nM | 1 |  |  |  | 
COc1ccc(OC)c(C(=O)/C=C\c2ccc(Cl)cc2Cl)c1 | 920 nM | 750 nM | 0.8 |  |  |  | 
COc1ccc(C(=O)/C(C)=C/c2ccc(Cl)cc2Cl)c(OC)c1 | 6260 nM | 2460 nM | 0.4 |  |  |  | 
O=C(/C=C/c1cc2ccccc2nc1Cl)c1cccnc1 | 2530 nM | 710 nM | 0.3 |  |  |  | 
COc1ccc(C(=O)/C=C/c2cccc(Cl)c2Cl)c(OC)c1 | 1290 nM | 1380 nM | 1.1 |  |  |  | 
O=C(/C=C/c1ccc(Cl)cc1Cl)c1ccc(-n2ccnc2)cc1 | 900 nM | 1180 nM | 1.3 |  |  |  | 
COc1ccc(C(=O)/C=C/c2cc3ccccc3nc2Cl)cc1OC | 720 nM | 510 nM | 0.7 |  |  |  | 
COc1ccc(/C=C/C(=O)c2ccc(F)cc2F)c(OC)c1 | 19100 nM | 11100 nM | 0.6 |  |  |  | 
